Measurements taken from ChEMBL document CHEMBL1125741, “Synthesis and anticonvulsant activity of imidooxy derivatives” (J Med Chem, 1991).
Calls of active or inactive are those of the source. No cut-off for these calls is given here.

Columns and labels:
Gallus gallus [1] = assay: Anticonvulsant activity by subcutaneous pentylenetetrazole test at a dose of 100 mg/kg against young chicks after 30 min; 0/0; assay type: functional
[2] = Protective index which is the ratio of TD50 to ED50 of in maximal electroshock test.; assay type: functional
Procedure, shortened: (§1)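 Phase II quantitation, drug given ip. ED50 in the MES or scMet test was taken at the time of peak effect, with the peak time set in MES for some compounds and in scMet for others. Rotorod TD50 was taken at the time of peak neurologic deficit. Values are in mg/kg with 95% confidence limits. Protective index is TD50/ED50.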

[3] = Time of peak effect (TPE) for toxicity; design: unit not given here; procedure, shortened: as §1
Gallus gallus [4] = assay: Anticonvulsant activity by maximal electroshock test at a dose of 100 mg/kg against young chicks after 30 min; 2/3; assay type: functional
Gallus gallus [5] = assay: Toxicity test (number of animals exhibiting toxicity / number of animals tested) done at a dose 100 mg/kg against young chicks after 4 hr; 4/4; assay type: organism-based; design: dose 100 mg/kg; settings: chicken, in vivo
Gallus gallus [6] = assay: Compound was evaluated for effective dose by maximal electroshock test after intraperitoneal administration of the compound.; assay type: functional; settings: ip; procedure, shortened: as §1
[7] = Time of peak effect (TPE) for activity; assay type: ADME; design: unit not given here; procedure, shortened: as §1
Gallus gallus [8] = assay: Toxicity test (number of animals exhibiting toxicity / number of animals tested) done at a dose 100 mg/kg against young chicks after 30 min; 8/8; assay type: organism-based; design: dose 100 mg/kg; settings: chicken, in vivo, 0.5 h
[9] = Compound was evaluated for toxic dose at peak neurologic deficit after intraperitoneal administration of the compound.; assay type: ADME, organism-based, Gallus gallus; settings: chicken, in vivo, ip
Procedure, shortened: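 Mice received compound dissolved or suspended in 30% polyethylene glycol 400 by intraperitoneal injection. Neurological toxicity was scored as failure on the rotorod test. Testing was run through the NINCDS Antiepileptic Drug Development Program.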

Gallus gallus [10] = assay: Toxicity test (number of animals exhibiting toxicity / number of animals tested) done at a dose 100 mg/kg against young chicks after 4 hr; […]; assay type: organism-based; design: dose 100 mg/kg; settings: chicken, in vivo
Gallus gallus [11] = assay: Anticonvulsant activity by subcutaneous pentylenetetrazole test at a dose of 300 mg/kg against young chicks after 30 min; 1/1; assay type: functional
Gallus gallus [12] = assay: Anticonvulsant activity by maximal electroshock test at a dose of 100 mg/kg against young chicks after 30 min; 1/3; assay type: functional
Gallus gallus [13] = assay: Anticonvulsant activity by maximal electroshock test at a dose of 300 mg/kg against young chicks after 30 min; 1/1; assay type: functional
Gallus gallus [14] = assay: Anticonvulsant activity by subcutaneous pentylenetetrazole test at a dose of 30 mg/kg against young chicks after 30 min; 1/1; assay type: functional
[15] = Protective index which is the ratio of TD50 to ED50 of against subcutaneous pentylenetetrazole test; assay type: functional; procedure, shortened: as §1
Gallus gallus [16] = assay: Anticonvulsant activity by subcutaneous pentylenetetrazole test at a dose of 300 mg/kg against young chicks after 30 min; 0/0; assay type: functional
Gallus gallus [17] = assay: Anticonvulsant activity by subcutaneous pentylenetetrazole test at a dose of 100 mg/kg against young chicks after 30 min; 1/1; assay type: functional
Gallus gallus [18] = assay: Anticonvulsant activity by subcutaneous pentylenetetrazole test at a dose of 30 mg/kg against young chicks after 4 hr; 1/1; assay type: functional
Gallus gallus [19] = assay: Anticonvulsant activity by maximal electroshock test at a dose of 30 mg/kg against young chicks after 30 min; 1/1; assay type: functional
Gallus gallus [20] = assay: Compound was evaluated for effective dose by subcutaneous pentylenetetrazole test after intraperitoneal administration of the compound; Not Effective; assay type: functional, organism-based; procedure, shortened: as §1
Gallus gallus [21] = assay: Toxicity test (number of animals exhibiting toxicity / number of animals tested) at a dose of 30 mg/kg after 0.25 hr; 0/8; assay type: organism-based; design: dose 30 mg/kg; settings: chicken, in vivo
Gallus gallus [22] = assay: Toxicity test (number of animals exhibiting toxicity / number of animals tested) at a dose of 50 mg/kg after 0.50 hr; 4/8; assay type: organism-based; design: dose 50 mg/kg; settings: chicken, in vivo, 0.5 h
Gallus gallus [23] = assay: Toxicity test (number of animals exhibiting toxicity / number of animals tested) at a dose of 30 mg/kg after 4 hr; 8/8; assay type: organism-based; design: dose 30 mg/kg; settings: chicken, in vivo
Gallus gallus [24] = assay: Toxicity test (number of animals exhibiting toxicity / number of animals tested) at a dose of 30 mg/kg after 6 h; 8/8; assay type: organism-based; design: dose 30 mg/kg; settings: chicken, in vivo
Gallus gallus [25] = assay: Toxicity test (number of animals exhibiting toxicity / number of animals tested) at a dose of 50 mg/kg after 1 hr; 7/8; assay type: organism-based; design: dose 50 mg/kg; settings: chicken, in vivo
Gallus gallus [26] = assay: Toxicity test (number of animals exhibiting toxicity / number of animals tested) at a dose of 50 mg/kg after 2 hr; 6/8; assay type: organism-based; design: dose 50 mg/kg; settings: chicken, in vivo
Gallus gallus [27] = assay: Subcutaneous pentylenetetrazole test (ScMet) (number of animals protected / number of animals tested) at a dose of 30 mg/kg after 0.50 hr; 4/8; assay type: functional
Gallus gallus [28] = assay: Toxicity test (number of animals exhibiting toxicity / number of animals tested) at a dose of 30 mg/kg after 2 hr; 8/8; assay type: organism-based; design: dose 30 mg/kg; settings: chicken, in vivo
Gallus gallus [29] = assay: Subcutaneous pentylenetetrazole test (ScMet) (number of animals protected / number of animals tested) at a dose of 30 mg/kg after 2 hr; 8/8; assay type: functional
Gallus gallus [30] = assay: Subcutaneous pentylenetetrazole test (ScMet) (number of animals protected / number of animals tested) at a dose of 30 mg/kg after 1 hr; 8/8; assay type: functional
Gallus gallus [31] = assay: Subcutaneous pentylenetetrazole test (ScMet) (number of animals protected / number of animals tested) at a dose of 30 mg/kg after 0.25 hr; 4/8; assay type: functional
Gallus gallus [32] = assay: Toxicity test (number of animals exhibiting toxicity / number of animals tested) at a dose of 30 mg/kg after 0.50 hr; 0/8; assay type: organism-based; design: dose 30 mg/kg; settings: chicken, in vivo, 0.5 h
Gallus gallus [33] = assay: Toxicity test (number of animals exhibiting toxicity / number of animals tested) at a dose of 30 mg/kg after 1 hr; 1/8; assay type: organism-based; design: dose 30 mg/kg; settings: chicken, in vivo

Structure (SMILES): O=C1c2ccccc2C(=O)N1O
- No. of animals protected/animals tested (Gallus gallus [1]): 0
- PI [2]: 0.99
- TPE [3]: 0.25
- No. of animals protected/animals tested (Gallus gallus [4]): 2
- No. of animals protected/animals tested (Gallus gallus [5]): 4
- ED50 (Gallus gallus [6]): 95.4 mg/kg
- TPE [7]: 0.25
- No. of animals protected/animals tested (Gallus gallus [8]): 8

Structure (SMILES): O=C1CC2(CCCC2)C(=O)N1OCc1ccccc1
- PI [2]: 4.5
- TPE [3]: 4
- TD50 [9]: > 500 mg/kg
- TPE [7]: 0.25

Structure (SMILES): CCOC(=O)ON1C(=O)CCC1=O
- No. of animals protected/animals tested (Gallus gallus [10]): 4
- No. of animals protected/animals tested (Gallus gallus [11]): 1
- No. of animals protected/animals tested (Gallus gallus [12]): 1

Structure (SMILES): CCC1(c2ccccc2)C(=O)NC(=O)NC1=O [PHENOBARBITAL]
- TPE [3]: 0.5
- TPE [7]: 1

Structure (SMILES): C=C(CON1C(=O)c2ccccc2C1=O)C(=O)OC
- No. of animals protected/animals tested (Gallus gallus [13]): 1
- TPE [3]: 4
- No. of animals protected/animals tested (Gallus gallus [14]): 1
- PI [15]: 0.72
- No. of animals protected/animals tested (Gallus gallus [16]): 0
- No. of animals protected/animals tested (Gallus gallus [5]): 4
- No. of animals protected/animals tested (Gallus gallus [17]): 1
- No. of animals protected/animals tested (Gallus gallus [18]): 1
- No. of animals protected/animals tested (Gallus gallus [19]): 1
- TPE [7]: 1

Structure (SMILES): CCCC(CCC)C(=O)O [VALPROIC ACID]
- PI [2]: 1.57
- TPE [3]: 0.25
- PI [15]: 2.87
- TPE [7]: 0.25

Structure (SMILES): NC(=O)N1c2ccccc2C=Cc2ccccc21 [CARBAMAZEPINE]
- ED50 (Gallus gallus [20]): inactive
- TPE [3]: 0.25
- TPE [7]: 0.25

Structure (SMILES): CCC1(C)CC(=O)NC1=O (stereo not given) [ETHOSUXIMIDE]
- TPE [3]: 0.5
- TPE [7]: 0.5

Structure (SMILES): O=C1NC(=O)C(c2ccccc2)(c2ccccc2)N1 [PHENYTOIN]
- ED50 (Gallus gallus [20]): inactive
- TPE [3]: 2
- TPE [7]: 2

Structure (SMILES): O=C1c2cccc3cccc(c23)C(=O)N1[O-].[Na+]
- TPE [3]: 4
- PI [15]: 0.84
- TPE [7]: 0.25

Structure (SMILES): C=C(CON1C(=O)CCC1=O)C(=O)OC
- No. of animals protected/animals tested (Gallus gallus [21]): 0
- No. of animals protected/animals tested (Gallus gallus [22]): 4
- No. of animals protected/animals tested (Gallus gallus [23]): 8
- No. of animals protected/animals tested (Gallus gallus [24]): 8
- No. of animals protected/animals tested (Gallus gallus [25]): 7
- No. of animals protected/animals tested (Gallus gallus [26]): 6
- No. of animals protected/animals tested (Gallus gallus [27]): 4
- No. of animals protected/animals tested (Gallus gallus [28]): 8
- No. of animals protected/animals tested (Gallus gallus [29]): 8
- No. of animals protected/animals tested (Gallus gallus [30]): 8
- No. of animals protected/animals tested (Gallus gallus [31]): 4
- No. of animals protected/animals tested (Gallus gallus [32]): 0
- No. of animals protected/animals tested (Gallus gallus [33]): 1
